The values below come from paper PMC6035748 (Journal of biomedical materials research. Part A, 2018).

In one data set the test system is MDA-MB-231 tumors. As to the kind of experiment: Biodistribution in orthotopic MDA-MB-231 xenograft mouse model. The format is in vivo. The note with it: AXT050-IRD800 intravenous, organs harvested 24 h post injection.
Another data set has as its target integrin αvβ3 (Homo sapiens, UniProt P05106+P06756). Kind of data set: Bio-layer interferometry. In kind it is binding. The gist of the method:
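Biotinylated test peptide, 25 μM stock in 5% DMSO/95% water, diluted 100-fold in 0.05% Tween 20 in 1X PBS. The peptide was loaded onto streptavidin biosensors for 300 s, with 60 s buffer-only steps on either side. Association ran 600 s against human recombinant integrin αvβ3 at 10–300 nM in the same buffer. kon and koff were fitted to a single-binding-site association model.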

Ends that are not written are not given here.

Chain of integrin αvβ3 (P06756 31-992 limits assumed): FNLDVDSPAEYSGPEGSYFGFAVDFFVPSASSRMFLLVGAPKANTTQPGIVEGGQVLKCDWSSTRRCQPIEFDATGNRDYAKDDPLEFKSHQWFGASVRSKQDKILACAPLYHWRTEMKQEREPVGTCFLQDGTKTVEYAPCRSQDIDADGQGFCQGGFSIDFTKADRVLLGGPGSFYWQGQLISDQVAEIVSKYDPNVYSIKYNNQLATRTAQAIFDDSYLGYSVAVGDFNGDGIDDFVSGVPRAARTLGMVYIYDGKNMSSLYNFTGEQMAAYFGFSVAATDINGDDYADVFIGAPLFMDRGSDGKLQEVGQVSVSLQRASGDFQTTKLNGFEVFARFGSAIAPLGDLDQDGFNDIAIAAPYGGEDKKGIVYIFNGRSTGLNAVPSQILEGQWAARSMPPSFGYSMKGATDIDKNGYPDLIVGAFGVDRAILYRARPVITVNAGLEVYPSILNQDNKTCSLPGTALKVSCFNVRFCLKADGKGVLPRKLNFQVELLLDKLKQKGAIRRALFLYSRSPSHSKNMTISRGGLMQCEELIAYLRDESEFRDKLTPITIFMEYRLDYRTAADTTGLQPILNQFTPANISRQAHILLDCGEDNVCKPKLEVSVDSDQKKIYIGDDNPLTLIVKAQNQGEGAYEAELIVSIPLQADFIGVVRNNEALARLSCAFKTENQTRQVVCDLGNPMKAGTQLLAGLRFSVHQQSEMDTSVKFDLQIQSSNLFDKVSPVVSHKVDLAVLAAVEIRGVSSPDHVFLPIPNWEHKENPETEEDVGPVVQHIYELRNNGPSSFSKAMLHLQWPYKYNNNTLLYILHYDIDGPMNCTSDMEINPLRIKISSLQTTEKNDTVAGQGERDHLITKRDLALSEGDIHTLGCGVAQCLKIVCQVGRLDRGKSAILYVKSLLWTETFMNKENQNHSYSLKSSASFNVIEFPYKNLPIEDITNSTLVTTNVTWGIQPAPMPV
Chain of integrin αvβ3 (P05106 27-718 limits assumed): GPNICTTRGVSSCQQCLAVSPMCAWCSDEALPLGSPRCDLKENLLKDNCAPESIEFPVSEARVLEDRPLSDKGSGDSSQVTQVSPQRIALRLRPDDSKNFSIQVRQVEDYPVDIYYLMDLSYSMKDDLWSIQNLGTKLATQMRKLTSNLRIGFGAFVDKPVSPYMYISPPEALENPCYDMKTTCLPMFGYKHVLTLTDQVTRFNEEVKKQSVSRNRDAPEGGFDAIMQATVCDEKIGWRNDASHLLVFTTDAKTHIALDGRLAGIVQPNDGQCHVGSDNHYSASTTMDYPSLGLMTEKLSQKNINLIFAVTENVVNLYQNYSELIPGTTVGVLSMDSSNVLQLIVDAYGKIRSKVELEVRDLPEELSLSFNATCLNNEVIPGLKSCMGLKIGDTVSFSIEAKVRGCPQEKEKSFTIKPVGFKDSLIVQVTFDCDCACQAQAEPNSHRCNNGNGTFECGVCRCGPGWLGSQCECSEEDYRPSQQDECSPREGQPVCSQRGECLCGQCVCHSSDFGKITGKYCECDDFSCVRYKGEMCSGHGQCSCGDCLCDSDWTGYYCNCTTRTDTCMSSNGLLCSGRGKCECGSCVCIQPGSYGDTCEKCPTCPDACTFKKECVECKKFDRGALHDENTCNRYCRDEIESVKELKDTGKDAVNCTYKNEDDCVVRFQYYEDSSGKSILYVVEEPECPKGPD

As to LRRFSTAPFAFIDINDVINF [AXT050], the “organ with highest detection / main route of clearance” value in the data set on MDA-MB-231 tumors is recorded as “highest level of its detection in the kidneys”. In addition, the koff on integrin αvβ3 was 0.0032 s⁻¹.
